The source made the active and inactive calls. No cut-off for these calls is given here.
How the values were obtained:
MCF7 [1] = experiment: Cytotoxicity against human MCF7 cells at 100 uM after 96 hrs by MTT assay; assay type: functional, cell-based
MCF7 [2] = experiment: Inhibition of PI3K-mediated Akt phosphorylation at Ser473 in human MCF7 cells at 1 nM after 6 hrs by Western blot analysis; assay type: cell-based
Summary of the method: (§1)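 MCF-7 cells (2.0 × 10^5) exposed to 1 nM for 1, 3 and 6 h; 10 μM LY294002 as positive control. RIPA lysates, 40 μg per lane, 10% SDS-PAGE and PVDF transfer. Probed overnight at 4 °C with anti-Akt and anti-phospho-Akt Ser473 (1:1000 each), with β-actin (1:10000) as loading control. ECL detection.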

MCF7 [3] = experiment: Down regulation of ABCG2 expression in human MCF7 cells at 1 nM after 96 hrs by Western blot analysis
MCF7 [4] = experiment: Induction of apoptosis in human MCF7 cells assessed as late apoptotic cells at 1 nM after 96 hrs by annexinV/propidium iodide staining-based flow cytometric analysis (reference value: 5.02 %); assay type: functional
MCF7 [5] = experiment: Induction of apoptosis in human MCF7 cells assessed as early apoptotic cells at 1 nM after 96 hrs by annexinV/propidium iodide staining-based flow cytometric analysis (reference value: 3.05 %); assay type: functional
MCF7 [6] = experiment: Cytotoxicity against human MCF7 cells after 48 hrs by MTT assay; conditions: MCF7, 48 h
MCF7 [7] = experiment: Induction of apoptosis in human MCF7 cells assessed as viable cells at 1 nM after 96 hrs by annexinV/propidium iodide staining-based flow cytometric analysis (reference value: 89 %); assay type: functional; conditions: MCF7, 96 h, read-out: Activity
MCF7 [8] = experiment: Down regulation of Akt expression in human MCF7 cells at 1 nM after 6 hrs by Western blot analysis; assay type: functional, cell-based; summary of the method: as §1
MCF7 [9] = experiment: Induction of apoptosis in human MCF7 cells assessed as viable cells at 10 nM after 96 hrs by annexinV/propidium iodide staining-based flow cytometric analysis (reference value: 89 %); assay type: functional; conditions: MCF7, 96 h, read-out: Activity
HepG2 = experiment: Cytotoxicity against human HepG2 cells after 96 hrs by MTT assay; assay type: functional, cell-based; conditions: HepG2, 96 h
MCF7 [10] = experiment: Cytotoxicity against human MCF7 cells assessed as suppression of SP-positive cells at 10 nM after 90 mins by Hoechst staining-based FACS analysis (reference value: 2.71%); assay type: functional
Summary of the method: (§2)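 Side-population assay. MCF-7 cells (1 × 10^6) trypsinized, washed three times in PBS and resuspended in HBSS with 2% FBS and 10 mM HEPES. Incubated with Hoechst 33342 (5 μg/mL) at 37 °C for 90 min with or without compound (1 or 10 nM). FTC (10 μM) used as control. SP fraction gated by flow cytometry. At least three independent experiments.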

MCF7 [11] = experiment: Growth inhibition of human MCF7 cells at 1 nM after 96 hrs by MTT assay; assay type: functional; conditions: MCF7, 96 h, read-out: GI
MCF7 [12] = experiment: Induction of apoptosis in human MCF7 cells assessed as necrotic cells at 10 nM after 96 hrs by annexinV/propidium iodide staining-based flow cytometric analysis (reference value: 2.89 %); assay type: functional
MCF7 [13] = experiment: Induction of apoptosis in human MCF7 cells assessed as necrotic cells at 1 nM after 96 hrs by annexinV/propidium iodide staining-based flow cytometric analysis (reference value: 2.89 %); assay type: functional
MCF7 [14] = experiment: Cytotoxicity against ABCG2-positive human MCF7 cells at 10 nM after 96 hrs by Western blot analysis; assay type: functional, cell-based; conditions: in the assay text read “FACS analysis” for “Western blot analysis”
Summary of the method: (§3)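 ABCG2+ subpopulation counted by flow cytometry. MCF-7 cells (2.0 × 10^4) treated 96 h, trypsinized, washed in PBS and resuspended in HBSS with 2% FBS and 10 mM HEPES (10^6/100 μL). Labelled with anti-ABCG2 (5D3) for 30 min, then PE anti-mouse IgG for 15 min. PI (2 μg/mL) added to exclude dead cells. Total ABCG2+ cell number reported as mean ± SD of at least three independent experiments.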

MCF7 [15] = experiment: Cytotoxicity against ABCG2-positive human MCF7 cells at 1 nM after 96 hrs by Western blot analysis; assay type: functional, cell-based; conditions: in the assay text read “FACS analysis” for “Western blot analysis”; summary of the method: as §3
MCF7 [16] = experiment: Down regulation of ABCG2 expression in human MCF7 cells at 1 nM after 96 hrs by Western blot analysis; assay type: functional, cell-based
Summary of the method: (§4)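 MCF-7 cells (2.0 × 10^5) exposed to 1 nM for 24, 48, 72 and 96 h; 10 nM paclitaxel as control. Lysed in RIPA (pH 8) with protease and phosphatase inhibitors; 40 μg protein per lane run on 10% SDS-PAGE and transferred to PVDF. Blocked in 5% milk/TBST 1 h; primary antibody overnight at 4 °C. Anti-ABCG2 1:100, anti-PARP and anti-caspase-7 each 1:1000. ECL detection.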

MCF7 [17] = experiment: Induction of apoptosis in human MCF7 cells assessed as caspase 7 cleavage at 1 nM after 96 hrs by Western blot analysis; assay type: functional, cell-based; summary of the method: as §4
MCF7 [18] = experiment: Cytotoxicity against ABCG2-positive human MCF7 cells after 96 hrs by Western blot analysis; assay type: functional, cell-based; conditions: in the assay text read “FACS analysis” for “Western blot analysis”; summary of the method: as §3
MCF7 [19] = experiment: Induction of apoptosis in human MCF7 cells assessed as early apoptotic cells at 10 nM after 96 hrs by annexinV/propidium iodide staining-based flow cytometric analysis (reference value: 3.05 %); assay type: functional
MCF7 [20] = experiment: Induction of apoptosis in human MCF7 cells assessed as late apoptotic cells at 10 nM after 96 hrs by annexinV/propidium iodide staining-based flow cytometric analysis (reference value: 5.02 %); assay type: functional
MCF7 [21] = experiment: Induction of apoptosis in human MCF7 cells assessed as PARP cleavage at 1 nM after 96 hrs by Western blot analysis; assay type: functional, cell-based; summary of the method: as §4
PANC-1 = experiment: Cytotoxicity against human PANC1 cells after 96 hrs by MTT assay; assay type: functional, cell-based; conditions: PANC-1, 96 h
MCF7 [22] = experiment: Cytotoxicity against human MCF7 cells assessed as suppression of SP-positive cells at 1 nM after 90 mins by Hoechst staining-based FACS analysis (reference value: 2.71%); assay type: functional; summary of the method: as §2
MCF7 [23] = experiment: Cytotoxicity against human MCF7 cells assessed as suppression of SP-positive cells at 10 uM after 90 mins by Hoechst staining-based FACS analysis (reference value: 2.71%); assay type: functional

COc1cc(O)cc2c1C(=O)c1c(O)cc(C)cc1C2=O
Activity (MCF7 [1]): inactive

CC1(C)OC1Cc1cc(CC2=C(c3ccc(O)cc3)C(=O)OC2=O)ccc1O (configuration not stated)
Activity (MCF7 [1]): inactive

COc1cc(COC(C)=O)cc2c1C(=O)c1c(O)cc(O)cc1C2=O
Activity (MCF7 [1]): inactive

C/C=C/C1=CC(=O)[C@@H](O)[C@@H]1O [TERREIN]
inhibition (MCF7 [2]): Active
Activity (MCF7 [3]): Active
Activity (MCF7 [4]): 8.89%
Activity (MCF7 [5]): 29.6%
IC50 (MCF7 [6]): 1.1 nM
viability at 0.001 µM (MCF7 [7]): 59.7%
Activity (MCF7 [8]): Active
viability at 0.01 µM (MCF7 [9]): 65.6%
IC50 (HepG2): 66.8 nM
Activity (MCF7 [10]): 0.89%
inhibition of growth at 0.001 µM (MCF7 [11]): 70%
Activity (MCF7 [12]): 2.48%
Activity (MCF7 [13]): 1.89%
Activity (MCF7 [14]): Active
Activity (MCF7 [15]): Active
Activity (MCF7 [16]): Active
Activity (MCF7 [17]): Active
Activity (MCF7 [18]): Dose-dependent effect
Activity (MCF7 [19]): 24%
Activity (MCF7 [20]): 7.92%
Activity (MCF7 [21]): Active
IC50 (PANC-1): 9800 nM
Activity (MCF7 [22]): 0.77%

COC(=O)[C@@]1(Cc2ccc(O)c(CC=C(C)C)c2)OC(=O)C(O)=C1c1ccc(O)cc1
Activity (MCF7 [1]): inactive

COC(=O)c1cc(O)cc(OC)c1Oc1c(Cl)c(C)c(Cl)c(O)c1C(=O)OC
Activity (MCF7 [1]): inactive

CC(=O)O[C@H]1C(=O)[C@@]2(C)[C@H]([C@H](OC(=O)c3ccccc3)[C@]3(O)C[C@H](OC(=O)[C@H](O)[C@@H](NC(=O)c4ccccc4)c4ccccc4)C(C)=C1C3(C)C)[C@]1(OC(C)=O)CO[C@@H]1C[C@@H]2O [PACLITAXEL]
viability at 0.01 µM (MCF7 [9]): 72.1%
Activity (MCF7 [10]): 1.65%
Activity (MCF7 [12]): 2.91%
Activity (MCF7 [18]): Dose-dependent effect
Activity (MCF7 [19]): 15.6%
Activity (MCF7 [20]): 9.34%
Activity (MCF7 [22]): 1.71%

COc1cc(O)cc(C(=O)O)c1C(=O)c1c(O)c(Cl)c(C)c(Cl)c1O
Activity (MCF7 [1]): inactive

COc1ccc2c3c([nH]c2c1)[C@H](C=C(C)C)N1C(=O)[C@@H]2CCCN2C(=O)[C@@H]1C3 [FUMITREMORGIN]
Activity (MCF7 [23]): 0.81%

COC(=O)c1cc(O)cc(OC)c1C(=O)c1c(O)c(Cl)c(C)c(Cl)c1O
Activity (MCF7 [1]): inactive

COC(=O)[C@]1(Cc2ccc3c(c2)C[C@H](O)C(C)(C)O3)OC(=O)C(O)=C1c1ccc(O)cc1
Activity (MCF7 [1]): inactive

COC(=O)c1cc(O)cc(OC)c1Oc1cc(C)cc(O)c1C(=O)O
Activity (MCF7 [1]): inactive

COC(=O)[C@]1(Cc2ccc3c(c2)C[C@H](C(C)(C)O)O3)OC(=O)C(O)=C1c1ccc(O)cc1
Activity (MCF7 [1]): inactive

COC(=O)c1cc(O)cc(OC)c1Oc1c(Cl)c(C)c(Cl)c(O)c1C(=O)O
Activity (MCF7 [1]): inactive

Source: ChEMBL document CHEMBL2034883, “Asperjinone, a nor-neolignan, and terrein, a suppressor of ABCG2-expressing breast cancer cells, from thermophilic Aspergillus terreus” (J Nat Prod, 2012)
